Published values from different studies.
Protocols differ between the studies behind these lines. In brackets after ≈: the same amount, converted by molar mass.

Compound | tested on | test | test system | setting | endpoint | value
Cn1cnc(Cn2c(=O)[nH]/c(=N\c3cc4cn(C)nc4cc3Cl)n(Cc3cc(F)c(F)cc3F)c2=O)n1 | Alphacoronavirus 1 | viral replication, inhibitor, qPCR | CRFK | – | EC50 | ~50 µM
CCC1(c2ccc(N)cc2)CCC(=O)NC1=O (stereo not shown) | DU-145 | cell growth or viability, CCK-8 | – | 48 h | IC50 | > 50 µM
COCCOCOc1cc(O)c(-c2cc(-c3ccc(C(=O)O)cc3)n(-c3ccccc3)n2)cc1C12CC3CC(CC(C3)C1)C2 | Jurkat | cell growth or viability, ATP luminescence | – | 24 h | IC50 | 2.54 µM
COc1c2c(cc3c1OCO3)[C@]13C=C[C@H](OC)C[C@@H]1[N@](C2)C[C@H]3OC(=O)c1ccc2ccccc2c1 | MOLT-4 | cell growth or viability, WST-1 | – | – | IC50 | > 10 µM
CN(C(=O)/C=C/c1ccoc1)[C@@H]1CC[C@@]2(O)[C@H]3Cc4ccc(O)c5c4[C@@]2(CCN3CC2CC2)[C@H]1O5 | – | thermal pain | mouse | subcutaneous | ED50 | 0.046 mg/kg
CO[C@H]1/C=C/O[C@@]2(C)Oc3c(C)c(O)c4c(O)c(c(/C=N/N5CCN(C)CC5)c(O)c4c3C2=O)NC(=O)/C(C)=C\C=C\[C@H](C)[C@H](O)[C@@H](C)[C@@H](O)[C@@H](C)[C@H](OC(C)=O)[C@@H]1C | Mycobacteroides abscessus | microbial growth | ATCC19977 | – | MIC | 25 to 100 µg/mL (≈ 30.4 to 122 µM)
O=C(O)c1cn(C2CC2)c2cc(N3CCNCC3)c(F)cc2c1=O | Mycolicibacterium vaccae | microbial growth | IMET10670 | 5 µg/mL | inhibition zone | 41 mm
COC(=O)c1cc(-c2cccc(NC(=S)Nc3ccc(C#N)cc3)c2)on1 | Mycobacteroides abscessus | microbial growth, broth dilution | ATCC19977 | 48 h | MIC | > 64 µg/mL
[H]/N=C(/N)N[C@H]1[C@H](O)[C@@H](O)[C@H](O[C@@H]2O[C@@H](C)[C@](O)(C=O)[C@H]2O[C@@H]2O[C@@H](CO)[C@H](O)[C@@H](O)[C@@H]2NC)[C@@H](N/C(N)=N\[H])[C@@H]1O | Mycobacteroides abscessus | microbial growth | ATCC19977 | – | MIC | 50 µg/mL (≈ 86 µM)
COC(=O)c1cc(-c2cccc(NC(=O)Nc3cccc(Cl)c3)c2)on1 | Mycobacteroides abscessus | microbial growth, broth dilution | ATCC19977 | 48 h | MIC | > 64 µg/mL
COCCOCOc1cc(OCc2cc(F)cc(F)c2)c(C(=O)/C=C/c2ccc(C(=O)O)cc2)cc1C12CC3CC(CC(C3)C1)C2 | Jurkat | cell growth or viability, ATP luminescence | – | 24 h | IC50 | 0.93 µM
COC(=O)c1cc(-c2cccc(NC(=O)Nc3ccc(Cl)cc3Cl)c2)on1 | Mycobacteroides abscessus | microbial growth, broth dilution | ATCC19977 | 48 h | MIC | > 64 µg/mL
N.N.[Cl][Pt][Cl] | PLC | cell growth or viability | – | 24 h | IC50 | 63.9 µM
